Activity calls are given as the source filed them. No cut-off for these calls is given here.

Beta-1 adrenergic receptor (Homo sapiens), sequence (P08588 whole entry, looked up): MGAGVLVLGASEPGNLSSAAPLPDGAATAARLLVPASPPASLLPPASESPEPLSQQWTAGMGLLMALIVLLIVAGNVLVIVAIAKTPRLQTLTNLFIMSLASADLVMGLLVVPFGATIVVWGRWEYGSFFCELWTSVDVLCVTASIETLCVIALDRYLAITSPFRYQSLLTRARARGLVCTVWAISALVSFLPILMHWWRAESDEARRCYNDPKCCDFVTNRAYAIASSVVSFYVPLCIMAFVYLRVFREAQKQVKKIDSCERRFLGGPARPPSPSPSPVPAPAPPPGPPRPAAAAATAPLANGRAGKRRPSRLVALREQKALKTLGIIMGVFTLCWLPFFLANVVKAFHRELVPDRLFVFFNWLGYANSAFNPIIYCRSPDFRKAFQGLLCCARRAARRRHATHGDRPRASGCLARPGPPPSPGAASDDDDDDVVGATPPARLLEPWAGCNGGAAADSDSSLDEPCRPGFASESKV
Vasopressin V2 receptor (Homo sapiens), sequence (P30518 whole entry): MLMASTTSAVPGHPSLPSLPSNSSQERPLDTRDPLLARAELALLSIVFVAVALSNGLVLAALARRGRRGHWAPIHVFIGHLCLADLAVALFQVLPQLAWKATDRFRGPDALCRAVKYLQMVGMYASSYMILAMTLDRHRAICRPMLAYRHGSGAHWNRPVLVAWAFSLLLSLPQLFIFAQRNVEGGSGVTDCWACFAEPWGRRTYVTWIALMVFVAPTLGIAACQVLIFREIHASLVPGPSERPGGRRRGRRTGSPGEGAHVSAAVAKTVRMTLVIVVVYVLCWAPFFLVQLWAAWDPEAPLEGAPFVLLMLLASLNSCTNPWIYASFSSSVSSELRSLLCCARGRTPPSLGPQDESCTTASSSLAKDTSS

The first assay has as its target Vasopressin V2 receptor (Homo sapiens) (UniProt P30518). The assay is described as follows: Antagonist activity at AVPR2 (unknown origin) assessed as inhibition of [Arg8]-Vasopressin induced beta arrestin recruitment at 10 uM. Format: functional.
Settings: not given
For the molecule `Cc1cc(N2CCNCC2)c2ccccc2n1`, the inhibition result was “inactive”.

On to `c1ccc2c(C3CCNCC3)c[nH]c2c1`, for which the inhibition entry is “inactive”.

For the molecule `Clc1cncc(Cl)c1N1CCNCC1`, the inhibition result is “inactive”.

For the molecule `Clc1ccc2c(N3CCNCC3)ccnc2c1`, the inhibition entry is “inactive”.

For a further assay the target is unchanged. The assay is described as follows: Antagonist activity at AVPR2 (unknown origin) assessed as inhibition of [Arg8]-Vasopressin induced cAMP production at 10 to 100 uM. Format: functional.
Settings: not given
A general note: Cyclic AMP is a second messenger, typically raised through Gs and lowered through Gi signalling.
Turning to `Cc1cc(N2CCNCC2)c2ccccc2n1`, the inhibition entry is “inactive”.

For `c1ccc2c(C3CCNCC3)c[nH]c2c1`, the inhibition entry was “inactive”.

For `Clc1cncc(Cl)c1N1CCNCC1`, the inhibition result was “inactive”.

In the case of `Clc1ccc2c(N3CCNCC3)ccnc2c1`, the inhibition entry is “inactive”.

Another assay shares this target. The assay is described as follows: Agonist activity at AVPR2 (unknown origin) assessed as stimulation of beta arrestin recruitment. Format: functional.
Settings: not given
(In general: Activated receptors often draw arrestin, which recruitment assays turn into a signal.)
As to `Cc1cc(N2CCNCC2)c2ccccc2n1`, the result was inactive.

For the molecule `c1ccc2c(C3CCNCC3)c[nH]c2c1`, the outcome was inactive.

For `Clc1cncc(Cl)c1N1CCNCC1`, the outcome was inactive.

`Clc1ccc2c(N3CCNCC3)ccnc2c1`: the result was inactive.

The next assay has the same target. Description: Agonist activity at AVPR2 (unknown origin) assessed as stimulation of cAMP production. Format: functional.
Settings: not given
For `Cc1cc(N2CCNCC2)c2ccccc2n1`, the result was inactive.

As for `c1ccc2c(C3CCNCC3)c[nH]c2c1`, the outcome was inactive.

Regarding `Clc1cncc(Cl)c1N1CCNCC1`, the result was inactive.

For the molecule `Clc1ccc2c(N3CCNCC3)ccnc2c1`, the result was inactive.

A further assay concerns the target T1, Beta-2 adrenergic receptor (Homo sapiens, UniProt P07550). The assay is described as follows: Antagonist activity at human beta2 adrenoceptor containing C-terminus of V2 vasopressin receptor expressed in HEK293 cells assessed as inhibition of isoproterenol-induced beta arrestin recruitment at 100 uM after 15 to 18 hrs by luciferase reporter gene assay. Format: functional, cell-based.
Settings: not given
Target sequence in this assay (P07550 whole entry, looked up): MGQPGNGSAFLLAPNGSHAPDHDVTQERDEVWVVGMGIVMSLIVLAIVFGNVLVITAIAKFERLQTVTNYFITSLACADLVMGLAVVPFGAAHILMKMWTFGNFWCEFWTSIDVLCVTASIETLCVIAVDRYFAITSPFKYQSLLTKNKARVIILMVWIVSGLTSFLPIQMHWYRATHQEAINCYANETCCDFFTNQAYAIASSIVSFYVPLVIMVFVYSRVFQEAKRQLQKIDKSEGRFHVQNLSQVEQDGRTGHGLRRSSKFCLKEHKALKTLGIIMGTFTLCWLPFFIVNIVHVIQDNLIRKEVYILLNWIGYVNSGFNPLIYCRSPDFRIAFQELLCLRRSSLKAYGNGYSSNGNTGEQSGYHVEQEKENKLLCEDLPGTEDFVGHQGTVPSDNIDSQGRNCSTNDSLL
Regarding `c1ccc2c(C3CCNCC3)c[nH]c2c1`, the inhibition result is “Active”.

As for `Clc1cncc(Cl)c1N1CCNCC1`, the inhibition entry was “Active”.

The target of the next assay is T1, Beta-2 adrenergic receptor. The assay is described as follows: Antagonist activity at human beta2 adrenoceptor expressed in HEK293 cells assessed as inhibition of isoproterenol-induced cAMP production at 100 uM after 5 mins by luciferase reporter gene assay. Format: functional, cell-based.
Settings: not given
Target sequence in this assay (P07550 whole entry, looked up): as above
Take `c1ccc2c(C3CCNCC3)c[nH]c2c1`: the inhibition result was “Active”.

On to `Clc1cncc(Cl)c1N1CCNCC1`, for which the inhibition entry is “Active”.

The next assay concerns the target T1, Beta-2 adrenergic receptor. Description: Antagonist activity at human beta2 adrenoceptor containing C-terminus of V2 vasopressin receptor expressed in HEK293 cells assessed as inhibition of isoproterenol-induced beta arrestin recruitment at 10 uM after 15 to 18 hrs by luciferase reporter gene assay.
Settings: not given
Format: functional, cell-based.
Target sequence in this assay (P07550 whole entry, looked up): as above
As for `Clc1ccc2c(N3CCNCC3)ccnc2c1`, the inhibition entry was “Active”.

Another assay has as its target T1, Beta-2 adrenergic receptor. The assay is described as follows: Antagonist activity at human beta2 adrenoceptor expressed in HEK293 cells assessed as inhibition of isoproterenol-induced cAMP production at 10 uM after 5 mins by luciferase reporter gene assay.
Settings: not given
Format: functional, cell-based.
Target sequence in this assay (P07550 whole entry, looked up): as above
Take `Clc1ccc2c(N3CCNCC3)ccnc2c1`: the inhibition entry is “Active”.

The target in another assay is T1, Beta-2 adrenergic receptor. Description: Agonist activity at human beta2 adrenoceptor containing C-terminus of V2 vasopressin receptor expressed in HEK293 cells assessed as stimulation of beta arrestin recruitment after 15 to 18 hrs by luciferase reporter gene assay. Format: functional, cell-based.
Settings: not given
Target sequence in this assay (P07550 whole entry, looked up): as above
For the molecule `c1ccc2c(C3CCNCC3)c[nH]c2c1`, the result was inactive.

Take `Clc1cncc(Cl)c1N1CCNCC1`: the result was inactive.

Regarding `Clc1ccc2c(N3CCNCC3)ccnc2c1`, the result was inactive.

The next assay addresses T1, Beta-2 adrenergic receptor. The assay is described as follows: Agonist activity at human beta2 adrenoceptor expressed in HEK293 cells assessed as stimulation of cAMP production after 5 mins by luciferase reporter gene assay. Format: functional, cell-based.
Settings: not given
Target sequence in this assay (P07550 whole entry, looked up): as above
For the molecule `c1ccc2c(C3CCNCC3)c[nH]c2c1`, the result was inactive.

`Clc1cncc(Cl)c1N1CCNCC1`: the result was inactive.

On to `Clc1ccc2c(N3CCNCC3)ccnc2c1`, for which the result was inactive.

Another assay concerns the target Beta-1 adrenergic receptor (Homo sapiens) (UniProt P08588). The assay is described as follows: Displacement of [125I]-Cyanopindolol from human beta1 adrenoceptor expressed in HEK293 cells after 90 mins by gamma counting analysis. Format: cell-based.
Settings: not given
With `c1ccc2c(C3CCNCC3)c[nH]c2c1`, the Kic was 9.9 µM.

Turning to `Clc1cncc(Cl)c1N1CCNCC1`, the Kic came out at 12.9 µM.

`Clc1ccc2c(N3CCNCC3)ccnc2c1`: the Kic was determined as 0.152 µM.

For the next assay, the target named is T1, Beta-2 adrenergic receptor. The assay is described as follows: Displacement of [125I]-Cyanopindolol from human beta2 adrenoceptor expressed in HEK293 cells after 90 mins by gamma counting analysis.
Settings: not given
Format: cell-based. (In general: Loss of bound radioactivity is the signal in a displacement assay; it reports binding, not function.)
`c1ccc2c(C3CCNCC3)c[nH]c2c1` returned a Kic of 14.1 µM.

In the case of `Clc1cncc(Cl)c1N1CCNCC1`, the Kic came to 15 µM.

For the molecule `Clc1ccc2c(N3CCNCC3)ccnc2c1`, the Kic stood at 0.191 µM.

In another assay the target is T1, Beta-2 adrenergic receptor. Description: Binding affinity to N-terminal FLAG-tagged C-terminal His-10-tagged human beta2 adrenoceptor expressed in insect Sf9 cells by surface plasmon resonance analysis in presence of maltose neopentyl glycol. The conditions noted are these: read-out: Kd. Summed up: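 Same NTA chip capture of His-10-tagged purified receptor as the primary SPR screen, but the binding run was done in MNG detergent. KD by SPR.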
Target sequence in this assay (P07550 whole entry): as the sequence (P07550 whole entry, looked up) above
For orientation: Kd means the constant that tells how readily two partners part at equilibrium. `FC(F)(F)c1cc(N2CCNCC2)c2ccccc2n1`: the equilibrium dissociation constant (Kd) was determined as 84.2 nM.

As to `Cc1cc(N2CCNCC2)c2ccccc2n1`, the Kd stood at 72.5 nM.

Take `c1cc(N2CCNCC2)ccn1`: the equilibrium dissociation constant (Kd) turned out to be 142000 nM.

As to `FC(F)(F)c1ccc2c(N3CCNCC3)ccnc2c1`, the Kd was 8000 nM.

Regarding `Cc1ccc2nc(C(F)(F)F)cc(N3CCC(F)(F)CC3)c2c1`, the equilibrium dissociation constant (Kd) was 67100 nM.

For `Clc1ccc2c(N3CCNCC3)ccnc2c1`, the Kd stood at 76.5 nM.

`c1ccc2c(N3CCNCC3)ccnc2c1`: the Kd stood at 348 nM.

For `Cc1ccc2nc(C(F)(F)F)cc(N3CCN(C)CC3)c2c1`, the dissociation constant Kd came to 1800 nM.

Staying with this assay, now noted: sf9.
As to `Cc1ccc2nc(C(F)(F)F)cc(N3CCOCC3)c2c1`, the dissociation constant Kd result was “Not Active”.

Another assay has as its target T1, Beta-2 adrenergic receptor. The assay is described as follows: Binding affinity to N-terminal FLAG-tagged C-terminal His-10-tagged human beta2 adrenoceptor expressed in insect Sf9 cells by surface plasmon resonance analysis in presence of dodecyl maltoside.
Settings: not given
With `c1ccc2c(C3CCNCC3)c[nH]c2c1`, the result was Active.

Consider `Clc1cncc(Cl)c1N1CCNCC1`, for which the outcome was Active.

As to `Clc1ccc2c(N3CCNCC3)ccnc2c1`, the outcome was Active.

A further assay has as its target T1, Beta-2 adrenergic receptor. Description: Binding affinity to N-terminal FLAG-tagged C-terminal His-10-tagged human beta2 adrenoceptor expressed in insect Sf9 cells by surface plasmon resonance analysis.
Settings: not given
Target sequence in this assay (P07550 whole entry): as the sequence (P07550 whole entry, looked up) above
`Cc1cc(N2CCNCC2)c2ccccc2n1` showed a Kd of 93.4 nM.

Turning to `c1ccc2c(C3CCNCC3)c[nH]c2c1`, the Kd came out at 22200 nM.

Regarding `Clc1cncc(Cl)c1N1CCNCC1`, the affinity, expressed as Kd, was 3500 nM.

Consider `Clc1ccc2c(N3CCNCC3)ccnc2c1`, for which binding was put at a Kd of 82.5 nM.

The next assay concerns the target T1, Beta-2 adrenergic receptor. The conditions noted are these: Sf9.
For the molecule `Clc1ccc2c(N3CCNCC3)ccnc2c1`, the Ka stood at 6.62 ×10⁵ /M/s.

The values above are taken from ChEMBL document CHEMBL2440021, “Discovery of β2 Adrenergic Receptor Ligands Using Biosensor Fragment Screening of Tagged Wild-Type Receptor” (ACS Med Chem Lett, 2013).
